Results reported in publication PMC3594472 (Bioorganic & medicinal chemistry letters, 2013).

Legend:
human M1 (hM1) receptor [1] = molecular target: T1, human M1 (hM1) receptor (Homo sapiens, UniProt P11229); experiment: hM1 PAM functional activity; type: cell-based; settings: for hM1 PAM activity (in words): concentrations up to 30 µM
T1 sequence (P11229 1-460): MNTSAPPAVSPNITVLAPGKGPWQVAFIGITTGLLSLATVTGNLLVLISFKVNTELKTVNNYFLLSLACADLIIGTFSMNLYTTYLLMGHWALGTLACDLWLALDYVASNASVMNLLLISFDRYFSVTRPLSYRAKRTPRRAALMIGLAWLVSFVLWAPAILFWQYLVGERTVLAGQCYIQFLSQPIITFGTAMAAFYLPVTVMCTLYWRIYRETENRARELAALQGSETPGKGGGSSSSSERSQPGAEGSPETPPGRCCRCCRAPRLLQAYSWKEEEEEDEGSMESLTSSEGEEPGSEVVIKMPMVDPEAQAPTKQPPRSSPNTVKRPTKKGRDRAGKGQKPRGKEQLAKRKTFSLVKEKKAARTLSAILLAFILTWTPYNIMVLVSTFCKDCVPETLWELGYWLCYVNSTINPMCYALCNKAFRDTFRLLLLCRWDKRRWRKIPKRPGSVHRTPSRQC
Outline: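 Human M1 PAM functional assay. Test compound was run at concentrations up to a top level of 30 µM. Efficacy is expressed as percent of the maximal acetylcholine response. Where hM1 EC50 is listed as >10, the figure given is the percent maximal ACh response with test compound at 30 µM. Values are mean ± standard error of the mean of at least three independent determinations, each performed in triplicate.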

human M1 (hM1) receptor [2] = molecular target: T1, human M1 (hM1) receptor; settings: previously reported value; ref 7b; cited from earlier work
[3] = tested on: all five human muscarinic acetylcholine receptors; experiment: Muscarinic selectivity profiling, human receptors; type: cell-based; settings: up to the highest concentration tested (30 µM)
[4] = tested on: all five rat muscarinic acetylcholine receptors; experiment: Muscarinic selectivity profiling, rat receptors; type: cell-based; settings: up to the highest concentration tested (30 µM)

hM1 PAM activity (in words) (human M1 (hM1) receptor [1])	Structure (SMILES)	other results
lacked any PAM activity	Cn1cc(-c2ccc(CN3C(=O)C4(CCNC4)c4ccccc43)c(F)c2)cn1 (stereo not drawn) [Compound 18e]	–
inactive	CN1CCCC12C(=O)N(Cc1ccc(Br)cc1)c1ccccc12 (stereo not drawn) [Compound 14]	–
eliminated PAM activity	Cc1c(-c2ccc(CN3C(=O)C4(CCN(C5CCCC5)C4)c4ccccc43)c(F)c2)cnn1C (stereo not drawn) [Compound 20c]	–
–	Cn1cc(-c2ccc(CN3C(=O)C(=O)c4ccccc43)c(F)c2)cn1 [ML137]	%AChmax (human M1 (hM1) receptor [2]): 65%
inactive	Cn1cc(-c2ccc(CN3C(=O)C4(CCN(c5ccccc5)C4)c4ccccc43)c(F)c2)cn1 (stereo not drawn) [Compound 19s]	–
low micro-molar activity	Cn1cc(-c2ccc(CN3C(=O)C4(CCN(c5ncccn5)C4)c4ccccc43)c(F)c2)cn1 (stereo not drawn) [Compound 19t]	–
inactive	Cc1nn(C)c(C)c1-c1ccc(CN2C(=O)C3(CCN(C4CCCC4)C3)c3ccccc32)c(F)c1 (stereo not drawn) [Compound 20d]	–
inactive	O=C1N(Cc2ccc(Br)cc2)c2ccccc2C12CCCO2 (stereo not drawn) [Compound 17]	–
–	Cn1cc(-c2ccc(CN3C(=O)C4(OCCO4)c4ccccc43)c(F)c2)cn1 [Compound 3]	selectivity across human muscarinic receptors (M1-M5) [3]: completely selective for the M1 receptors; selectivity across rat muscarinic receptors (M1-M5) [4]: completely selective for the M1 receptors
inactive	O=C1N(Cc2ccc(Br)cc2)c2ccccc2C12CCCN2 (stereo not drawn) [Compound 13]	–
–	CN1CCC2(C1)C(=O)N(Cc1ccc(-c3cnn(C)c3)cc1F)c1ccccc12 (stereo not drawn) [Compound 18d]	selectivity across human muscarinic receptors (M1-M5) [3]: completely selective for the M1 receptors; pEC50 (human M1 (hM1) receptor [1]; Table 1, hM1 PAM, mean ± SEM): 5.49 ± 0.10; selectivity across rat muscarinic receptors (M1-M5) [4]: completely selective for the M1 receptors

Structure (SMILES)	hM1 PAM activity (in words) (human M1 (hM1) receptor [1])	other results
C[Si](C)(C)C1COC2(C1)C(=O)N(Cc1ccc(Br)cc1)c1ccccc12 (stereo not drawn) [Compound 16]	inactive	–
